# Screening results (PubChem)
# This is a sample that favours compounds with a hit; in the whole collection about 5.9% have one here.
# IDH1 mut inh = inhibitors of IDH1 R132H reductase, primary screen, biochemical, plate reader, single point; Isocitrate dehydrogenase [NADP] cytoplasmic (Homo sapiens), O75874; diaphorase/resazurin fluorescence, 60 min; inhibition, % at 10 µM; actives 0.18% (n = 70,000); AID 624101, 2012; in the data active = inhibition above about 34%; inconclusive = no clear call, values can overlap the other calls; inactive = below about 11%;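 note: 0% = DMSO and 100% = no enzyme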
# Pf Dd2 growth = P. falciparum Dd2 growth inhibitors, primary screen, SYBR Green fluorescence, single dose replicates; actives 2.3% (n = 94,000); activity change, % at 10 µM; 72 h; active compounds read low; in the data active = activity change below about -80%; inconclusive = no clear call, values can overlap the other calls
# KDM4C inh = inhibitors of GASC-1 (KDM4C) histone demethylase, primary screen, biochemical, single concentration HTS; actives 0.15% (n = 96,000); AID 720574, 2013; Lysine-specific demethylase 4C (Homo sapiens), Q9H3R0; GST-KDM4C 2-372, H3K9me3 peptide, LANCE TR-FRET; inhibition, % at 12.5 µM;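 active = mean replicate inhibition above about 25%, with at least 55% of replicates also reaching it, limit read from the data, passing the limit was not always enough; inconclusive = only one of those two conditions met; inactive = neither condition met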
# Target sequence (Q9H3R0 2-372 limits assumed): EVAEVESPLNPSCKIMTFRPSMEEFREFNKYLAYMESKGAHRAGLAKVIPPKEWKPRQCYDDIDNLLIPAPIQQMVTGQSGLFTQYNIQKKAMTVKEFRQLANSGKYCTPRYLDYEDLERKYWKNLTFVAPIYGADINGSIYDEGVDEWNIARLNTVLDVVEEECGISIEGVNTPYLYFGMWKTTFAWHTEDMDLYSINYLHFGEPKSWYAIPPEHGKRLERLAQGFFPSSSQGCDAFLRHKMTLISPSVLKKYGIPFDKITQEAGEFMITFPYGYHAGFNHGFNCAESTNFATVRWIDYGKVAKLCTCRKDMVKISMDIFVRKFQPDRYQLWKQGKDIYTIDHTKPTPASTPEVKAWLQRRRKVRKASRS
#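 Compound: one test concentration per compound; Material: GST-GASC-1 enzyme fragment 2-372; Amount: GASC-1 enzyme at 10 nM final in reaction; Also added: H3K9me3 peptide substrate, Fe(II), 2-oxoglutarate; Technique: LANCE TR-FRET; Times: 30 min demethylation and 1 h detection at room temperature.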
# T cruzi growth-1 = T. cruzi intracellular proliferation inhibitors, primary screen, cell-based, beta-gal Tulahuen parasites, NIH3T3 host, luminescence. AID 624255, 2012. actives 5.9% (n = 77,000). inhibition, % at 8.34 µM. T. cruzi beta-gal in NIH3T3, GalScreen luminescence, 90 h;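 active = mean inhibition above about 93%, with at least 55% of replicates each passing it, limit read from the data, passing the limit was not always enough; inconclusive = only one of those two conditions holds; inactive = neither condition holds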
# T cruzi growth-2 = T. cruzi intracellular proliferation inhibitors, confirmation, cell-based, NIH3T3 host, beta-gal parasite, luminescence, cherry-pick; inhibition, % at 8.35 µM; actives 72% (n = 5,600); shares compounds with T cruzi growth-1; T. cruzi beta-gal in NIH3T3, GalScreen luminescence, 90 h; AID 651739, 2012;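 active = mean replicate inhibition above about 95% and at least 55% of replicates individually reaching it, limit read from the data; inconclusive = only one of the two criteria is met; inactive = neither criterion is met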
# T cruzi growth-3 = inhibitors of intracellular T. cruzi replication, confirmation, NIH3T3 host cells, beta-gal parasites, cherry-pick, set 2. shares compounds with T cruzi growth-1. T. cruzi beta-gal in NIH3T3, GalScreen luminescence, 90 h. inhibition, % at 2.09 µM. actives 21% (n = 5,600);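 active = mean inhibition above about 95%, with at least 55% of replicates also reaching it, limit read from the data; inconclusive = meets just one of the two conditions; inactive = meets neither condition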;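 note: plate controls were neutral control median for no effect and positive control median for full effect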
# NIH3T3 tox = cytotoxicity in mouse NIH/3T3 fibroblasts, confirmation, cytotoxicity control for T. cruzi proliferation inhibitor project, cell-based, cherry-pick, single point | cytotoxicity (signal decrease), % at 8.35 µM | shares compounds with T cruzi growth-1 | actives 14% (n = 5,600) | NIH/3T3 viability, CellTiter-Glo ATP luminescence, 90 h;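 active = mean signal decrease across replicates above about 35% based on untreated-well scatter, with enough replicates individually passing, limit read from the data; inconclusive = no rule stated though some were filed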;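 note: 0% = median of neutral control wells and 100% = median of positive control wells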
# NIH3T3 tox 2 = NIH/3T3 fibroblast cytotoxicity, confirmation, cytotoxicity control, cell-based, cherry-pick, single point, set 2 | actives 56% (n = 5,600) | AID 651744, 2012 | NIH/3T3 viability, CellTiter-Glo ATP luminescence, 90 h | inhibition, % at 24.9 µM | shares compounds with T cruzi growth-1;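 active = mean loss of cell viability signal at or above a set limit, and enough replicates individually reaching it; inconclusive = meets only the mean limit or only the replicate share; inactive = meets neither condition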;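 note: 0% = median of neutral control wells and 100% = median of positive control wells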
# An asterisk follows results filed as active; u = inconclusive; x = no result given.
SMILES,IDH1 mut inh,Pf Dd2 growth,KDM4C inh,T cruzi growth-1,T cruzi growth-2,T cruzi growth-3,NIH3T3 tox,NIH3T3 tox 2
C[C@H](CO)N1C[C@H](C)[C@H](CN(C)Cc2ccc(Oc3ccccc3)cc2)Oc2ccc(NC(=O)Nc3ccc(F)cc3)cc2C1=O,x,-13,-3,109*,98*,62,24,104*
C/C=C/c1ccc2c(c1)O[C@H](CN(C)C(=O)c1ccc3c(c1)OCO3)[C@H](C)CN([C@H](C)CO)S2(=O)=O,3,-11,-1,52,x,x,x,x
OC[C@H]1[C@H](c2ccc(C#Cc3ccccc3F)cc2)[C@@H]2CN(Cc3cncnc3)CCCCN12,x,-52,1,113*,99*,62,u,106*
C[C@@H]1O[C@@H](O[C@H]2[C@H](O)[C@@H](O)[C@H](O[C@H]3[C@H](O[C@H]4CC[C@@]5(C)C(=CC[C@H]6C7C[C@@H]8O[C@]9(CC[C@@](C)(CO[C@@H]%10O[C@H](CO)[C@@H](O)[C@H](O)[C@H]%10O)O9)[C@H](C)C8[C@@]7(C)CCC65)C4)O[C@H](CO)[C@@H](O)[C@@H]3O)O[C@@H]2CO)[C@H](O)[C@H](O)[C@H]1O (stereo not given in full),0,x,x,x,x,x,x,x
COc1ccccc1S(=O)(=O)N(C)C[C@@H]1Oc2cc(C#CCC(C)C)ccc2S(=O)(=O)N([C@H](C)CO)C[C@H]1C,0,-83*,0,103*,93,115*,44*,105*
C[C@H](CO)N1C[C@H](C)[C@@H](CN(C)S(=O)(=O)c2ccc(F)cc2)OCCCC[C@H](C)Oc2ccc(NS(=O)(=O)c3ccc(Cl)cc3)cc2C1=O,3,-43,2,100*,u,u,48*,27*
C[C@@H]1CCCCO[C@@H](CN(C)Cc2ccc(Cl)c(Cl)c2)[C@@H](C)CN([C@H](C)CO)C(=O)c2cc(NC(=O)C3CCCCC3)ccc2O1,x,-38,0,107*,107*,u,-16,0
Cc1noc(C)c1S(=O)(=O)Nc1ccc2c(c1)C(=O)N([C@@H](C)CO)C[C@H](C)[C@@H](CN(C)C(=O)Nc1ccc(C(F)(F)F)cc1)OCCCC[C@H](C)O2,3,-77,0,125*,95*,111*,5,63*
Cc1cc(C)c(OCC(=O)Nc2ccc3oc(-c4cncc(Br)c4)nc3c2)c(Cl)c1,0,x,x,x,x,x,x,x
COC(=O)c1ccccc1NC(=O)Cn1cnc2sc(C)c(C)c2c1=O,0,x,x,x,x,x,x,x
C[C@@H]1CCCCO[C@@H](CN(C)Cc2ccncc2)[C@H](C)CN([C@@H](C)CO)C(=O)c2cc(NC(=O)Nc3ccc(C(F)(F)F)cc3)ccc2O1,1,-15,2,86,x,x,x,x
C[C@@H]1CN([C@H](C)CO)S(=O)(=O)c2ccc(C#CCN(C)C)cc2O[C@@H]1CN(C)Cc1ccncc1,5,6,5,25,x,x,x,x
Cc1cc(=O)[nH]c(SCCOc2cccc(Br)c2)n1,0,x,x,x,x,x,x,x
COc1ccccc1C#Cc1ccc2c(c1)O[C@@H](CN(C)Cc1ccccc1)[C@H](C)CN([C@@H](C)CO)S2(=O)=O,-3,-66,-4,119*,87,112*,45*,42*
C[C@@H]1CN([C@@H](C)CO)S(=O)(=O)c2ccc(C#CC3CCCC3)cc2O[C@H]1CN(C)C(=O)Cc1ccncc1,x,-86*,-2,113*,99*,47,21,72*
COc1cc(NC(=O)C(C)Oc2ccc(Cl)cc2Cl)c(OC)cc1Cl (stereo not given),0,x,x,x,x,x,x,x
COc1ccc(NC(=O)CN(c2ccc(C)c(C)c2)S(C)(=O)=O)c(OC)c1,0,x,x,x,x,x,x,x
C[C@@H]1CCCCO[C@@H](CN(C)Cc2ccc(C(F)(F)F)cc2)[C@@H](C)CN([C@@H](C)CO)C(=O)c2cc(N(C)C)ccc2O1,x,-16,-2,97*,104*,36,13,28*
CC(=O)c1ccc(NC(=O)COc2ccccc2C(N)=O)cc1,0,x,x,x,x,x,x,x
C/C=C/c1ccc([C@@H]2[C@@H](CO)N[C@@H]2CN(CC)C(=O)c2ccccn2)cc1,x,-18,-2,100*,28,3,-12,11
COc1ccc(NC(=O)Nc2ccc3c(c2)C(=O)N([C@H](C)CO)C[C@H](C)[C@H](CN(C)Cc2ccc(C(=O)Nc4ccccc4N)cc2)O3)cc1,0,-79,0,x,x,x,x,x
N#Cc1c(NC(=O)CSc2nnc(N)s2)sc2c1CCCC2,1,x,x,x,x,x,x,x
CN(C)CC#Cc1ccc([C@H]2[C@@H](CO)N3CCCCN(C(=O)C4CC4)C[C@H]23)cc1,x,23,x,102*,6,-24,21,36*
CO[C@H](CN(C)C(=O)Nc1ccc(F)cc1)[C@H](C)CN(Cc1ccccc1Cl)[C@H](C)CO,0,-23,1,-34,x,x,x,x
CN(C)c1ccc2c(c1)[C@@H]1C[C@H](CC(=O)NCc3ccc(-c4ccccc4)cc3)O[C@@H](CO)[C@@H]1O2,-5,-58,6,52,x,x,x,x
C[C@@H]1CN([C@@H](C)CO)C(=O)c2cc(C3=CCCC3)cnc2O[C@@H]1CN(C)C(=O)Nc1ccc(C(F)(F)F)cc1,0,-30,-2,u,108*,88,u,104*
COc1ccc(NC(=O)O[C@@H](c2ccc(OCCO)cc2)[C@H](CCO)OC)cc1,0,x,x,x,x,x,x,x
COc1ccc([N+](=O)[O-])cc1NC(=O)CN(c1ccc(F)c(Cl)c1)S(C)(=O)=O,0,x,x,x,x,x,x,x
CC(C)NS(=O)(=O)c1ccc(OCC(=O)O)c(Cl)c1,0,x,x,x,x,x,x,x
C=CCN(C(=O)c1cc2cc3cc(OC)ccc3nc2s1)c1ccccc1,0,x,x,x,x,x,x,x
